This note sets out measurements from ChEMBL document CHEMBL3425461, “Positron emission tomography to elucidate pharmacokinetic differences of regioisomeric retinoid x receptor agonists” (ACS Med Chem Lett, 2015).

pEC50: −log10 of the molar value.

A short description of data set [1]: Drug level in ICR mouse plasma at 30 mg/kg, po administered as single dose measured after 1 hr. It is filed as ADME, organism-based. Further details: dose 30 mg/kg, route oral; call rule not given here. In short, it runs like this: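 Single oral dose of 30 mg/kg given as 0.5% CMC suspension to mice; blood and brain concentrations of non-radioactive compound measured 1 h after dosing.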

For data set [2], the system named is Heart. Description: Drug uptake in ICR mouse heart at 8 to 11 MBq, iv during 0 to 30 mins by PET imaging method. Type of data set: ADME, organism-based. As to conditions: in vivo. In short, it runs like this:
(§1)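 Tracer in EtOH diluted with saline to 10 MBq, given i.v. or p.o.; 30 min PET scan; blood radioactivity as %ID/mL from heart %ID divided by heart volume; AUC over 0–30 min; bioavailability as dose-corrected oral AUC over i.v. AUC; n = 3–5, mean ± SEM.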

A short description of data set [3]: Retention time of the compound by HPLC method. It is filed as physicochemical. In outline: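 Reversed-phase HPLC, 3 μm column, 0.7 mL/min, methanol/25 mM ammonium acetate pH 5.0 (80:20 v/v) mobile phase, UV detection at 260 nm.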
Data set [4] can be described thus: Ratio of drug level in brain to plasma of ICR mouse at 30 mg/kg, po administered as single dose measured after 1 hr.
A short description of data set [5]: Drug level in ICR mouse brain at 30 mg/kg, po administered as single dose measured after 1 hr.
Data set [6] in a line: AUC in mouse blood at 30 mg/kg, po. Type of data set: ADME, organism-based. The arrangement: dose 30 mg/kg, route oral. In short, it runs like this: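 AUC at 30 mg/kg p.o. in mice taken from earlier work; skip.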
Data set [7] can be described thus: Drug uptake in ICR mouse gall bladder at 8 to 11 MBq, iv by PET/CT imaging method. It is filed as ADME, organism-based. Particulars: in vivo. In short, it runs like this: (§2)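 Tracer dissolved in EtOH, diluted with saline to 10 MBq, given i.v. or p.o.; 30 min PET/CT scan, images reconstructed at selected times; organ ROIs defined from PET/CT data; uptake expressed as %ID (organ Bq per whole-body Bq) from mean pixel radioactivity; n = 3–5, mean ± SEM; one-way ANOVA then t-test.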

Data set [8] has as its system Heart. Description: Ratio of AUC (0 to 30 mins) in ICR mouse heart at 8 to 11 MBq, po to AUC (0 to 30 mins) in ICR mouse heart at 8 to 11 MBq, iv. As to conditions: in vivo. Type of data set: ADME, organism-based. In short, it runs like this: as §1
Data set [9] has as its system Stomach. In words: Drug uptake in ICR mouse stomach at 8 to 11 MBq, po after 30 mins by PET/CT imaging method. It is filed as ADME, organism-based. As to conditions: in vivo, 0.5 h. In short, it runs like this: as §2
In data set [10] the test system is Heart. In words: Drug uptake in ICR mouse heart at 8 to 11 MBq, iv by PET/CT imaging method. Particulars: in vivo. It is filed as ADME, organism-based. In short, it runs like this: as §2
For data set [11], the system named is Liver. Description: Drug uptake in ICR mouse liver at 8 to 11 MBq, po by PET/CT imaging method. It is filed as ADME, organism-based. Particulars: in vivo. In short, it runs like this:
as §2

A short description of data set [12]: Drug uptake in ICR mouse gall bladder at 8 to 11 MBq, po by PET/CT imaging method. Particulars: in vivo. It is filed as ADME, organism-based. In short, it runs like this: as §2
The subject of data set [13] is Stomach. Description: Drug uptake in ICR mouse stomach at 8 to 11 MBq, po by PET/CT imaging method. Particulars: in vivo. Type of data set: ADME, organism-based. In short, it runs like this: as §2
Data set [14] can be described thus: Drug uptake in ICR mouse urinary bladder at 8 to 11 MBq, po by PET/CT imaging method. As to conditions: in vivo. Type of data set: ADME, organism-based. In short, it runs like this: as §2
The nature of data set [15]: Drug uptake in ICR mouse urinary bladder at 8 to 11 MBq, iv by PET/CT imaging method. Type of data set: ADME, organism-based. Particulars: in vivo. In short, it runs like this: as §2
For data set [16], the system named is Kidney. Description: Drug uptake in ICR mouse kidney at 8 to 11 MBq, po by PET/CT imaging method. As to conditions: in vivo. Type of data set: ADME, organism-based.
The test system of data set [17] is Kidney. In words: Drug uptake in ICR mouse kidney at 8 to 11 MBq, iv by PET/CT imaging method. It is filed as ADME, organism-based. As to conditions: in vivo.
The test system of data set [18] is Duodenum. In words: Drug uptake in ICR mouse duodenum at 8 to 11 MBq, po by PET/CT imaging method. Type of data set: ADME, organism-based. As to conditions: in vivo. In outline: as §2
In data set [19] the test system is Liver. Description: Drug uptake in ICR mouse liver at 8 to 11 MBq, iv by PET/CT imaging method. Particulars: in vivo. It is filed as ADME, organism-based. In outline: as §2
In data set [20] the test system is Duodenum. Description: Drug uptake in ICR mouse duodenum at 8 to 11 MBq, iv by PET/CT imaging method. It is filed as ADME, organism-based. Particulars: in vivo. In outline:
as §2

The target in data set [21] is T1, Retinoic acid receptor RXR-alpha (Homo sapiens, UniProt P19793).
T1 sequence (P19793 whole entry): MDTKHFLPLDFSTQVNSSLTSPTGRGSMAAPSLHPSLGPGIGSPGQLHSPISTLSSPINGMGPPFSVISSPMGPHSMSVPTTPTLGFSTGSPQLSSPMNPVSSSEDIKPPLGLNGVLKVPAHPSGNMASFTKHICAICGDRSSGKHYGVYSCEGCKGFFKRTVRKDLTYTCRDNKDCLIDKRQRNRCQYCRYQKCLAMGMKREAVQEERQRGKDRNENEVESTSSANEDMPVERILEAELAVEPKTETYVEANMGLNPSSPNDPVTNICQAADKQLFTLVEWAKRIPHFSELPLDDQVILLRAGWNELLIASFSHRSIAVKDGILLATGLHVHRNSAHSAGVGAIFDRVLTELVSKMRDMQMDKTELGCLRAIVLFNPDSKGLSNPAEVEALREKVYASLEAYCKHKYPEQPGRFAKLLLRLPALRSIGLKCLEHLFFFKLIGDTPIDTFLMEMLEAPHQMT
Description: Agonist activity at RXRalpha (unknown origin) expressed in COS1 cells incubated for 18 hrs by luciferase reporter gene assay. It is filed as cell-based, COS-1.

Consider `C=C(c1ccc(C(=O)O)cc1)c1cc2c(cc1C)C(C)(C)CCC2(C)C` [BEXAROTENE], for which the concentration at 1 h in data set [1] amounted to 4150 ng/mL.
For the compound `CCN(c1ccc(OCC(C)C)c(C(C)C)c1)c1ccc([11C](=O)O)cn1`, the Drug uptake result in the data set with Heart [2] is reported as “Active”.
`CCN(c1ccc(C(C)C)c(OCC(C)C)c1)c1ccc([11C](=O)O)cn1`: the Drug uptake entry with Heart [2] is on record as “Active”.
In turn, `CCN(c1ccc(C(C)C)c(OCC(C)C)c1)c1ccc(C(=O)O)cn1` gave a Retention_time in data set [3] of 12.7 min. Also, the values for the concentration at 1 h in data set [1] and in [5] were 1320 ng/mL and 978 ng/mL, respectively. Besides, in data set [4], the Kp at 1 h was 0.74. Moreover, in data set [6], the AUC came to 1140 ng·h/mL.
Turning to `CCN(c1ccc(OCC(C)C[18F])c(C(C)C)c1)c1ccc(C(=O)O)cn1` (stereo unspecified), the Drug uptake result (in data set [7]; in the data set on Stomach [9]; with Heart [10]; in the data set with Liver [11]; in data set [12]; in the data set on Stomach [13]) was “Active” each time. Besides, the Drug uptake result in data set [14] is on record as “Not Active”; in [15] it was “Not Active”; with Kidney [16] it was “Not Active”; in the data set with Kidney [17], “Not Active”; in the data set on Duodenum [18], “Active”; in the data set with Liver [19], “Active”. Moreover, the Drug uptake entry in the data set with Duodenum [20] is “Active”. For the same compound, the Ratio with Heart [8] amounted to 0.43.
For the compound `CCN(c1ccc(OCC(C)C)c(C(C)C)c1)c1ccc(C(=O)O)cn1`, the Retention_time in data set [3] was 11.7 min. Moreover, the concentration at 1 h stood at 6760 ng/mL in data set [1] and 2570 ng/mL in data set [5]. The same compound gave a negative logarithm of the EC50 (pEC50) in [21] of 6.77. For the same compound, the partition ratio (Kp) at 1 h in [4] is 0.38. Further, in [6], the AUC turned out to be 18800 ng·h/mL.
On to `CCN(c1ccc(C(C)C)c(OCC(C)C[18F])c1)c1ccc(C(=O)O)cn1` (stereo unspecified), for which the Drug uptake entry (in data set [7]; in the data set with Stomach [9]; in the data set on Heart [10]; in the data set with Liver [11]; in [12]; with Stomach [13]) was “Active” in each case. Also, the Drug uptake result in [14] is given as “Not Active”; in data set [15], “Not Active”; with Kidney [16], “Not Active”; with Kidney [17], “Not Active”; in the data set with Duodenum [18], “Active”; in the data set with Liver [19] it was “Active”. For the same compound, the Drug uptake result in the data set with Duodenum [20] was “Active”. Further, the Ratio with Heart [8] came to 0.18.
In data set [3], `CCN(c1ccc(OCC(C)CF)c(C(C)C)c1)c1ccc(C(=O)O)cn1` (stereo unspecified) had a Retention_time of 6.7 min. In [21], this compound gave a pEC50 of 6.35.
For `CCN(c1ccc(C(C)C)c(OCC(C)CF)c1)c1ccc(C(=O)O)cn1` (stereo unspecified), in that order: 7.63 min and 7.92.
